{
  "source": "ChEMBL document CHEMBL4152184",
  "about": "“NB 06: From a simple lysosomotropic aSMase inhibitor to tools for elucidating the role of lysosomes in signaling apoptosis and LPS-induced inflammation” (Eur J Med Chem, 2018)",
  "key": {"MONO-MAC-6 [1]": {"system": "MONO-MAC-6", "experiment": "Downregulation of IL-6 mRNA expression level in human MONO-MAC-6 cells at 5 uM incubated for 30 mins measured after 2 hrs by qRT-PCR method relative to control", "assay_type": "functional"}, "[2]": {"molecular_target": "T1, Acid ceramidase (Homo sapiens) (UniProt Q13510)", "T1 sequence (whole entry)": "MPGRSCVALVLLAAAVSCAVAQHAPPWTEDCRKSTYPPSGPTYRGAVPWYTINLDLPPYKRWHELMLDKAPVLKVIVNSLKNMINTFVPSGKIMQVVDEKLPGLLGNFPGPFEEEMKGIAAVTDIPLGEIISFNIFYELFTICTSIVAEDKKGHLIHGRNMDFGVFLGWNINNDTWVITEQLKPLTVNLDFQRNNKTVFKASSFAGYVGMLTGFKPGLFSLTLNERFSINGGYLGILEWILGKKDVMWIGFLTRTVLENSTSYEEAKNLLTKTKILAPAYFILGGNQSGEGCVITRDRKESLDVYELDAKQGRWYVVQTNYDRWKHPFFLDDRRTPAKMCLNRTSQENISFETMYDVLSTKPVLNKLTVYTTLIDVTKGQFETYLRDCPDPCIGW", "experiment": "Inhibition of acid ceramidase in human PBMC assessed as ratio of C16-ceramide/lipid phosphate level at 10 uM incubated for 30 mins measured after 4 hrs by HPLC method", "assay_type": "cell-based", "outline": "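Human macrophages from primary culture were preincubated 30 min with 10 µM compound. They were then stimulated 4 h with mmLDL (54 µg/mL), TNFalpha (3 ng/mL) or exogenous C6-ceramide (10 µM), or left unstimulated. Individual ceramide species (C16 and C24:1) were quantified in the cell lipid extracts.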"}, "MONO-MAC-6 [3]": {"system": "MONO-MAC-6", "experiment": "Upregulation of CXCL2 mRNA expression level in LPS-stimulated human MONO-MAC-6 cells at 5 uM preincubated for 30 mins followed by LPS stimulation measured after 1 hr by qRT-PCR method (reference value: 1.29)", "assay_type": "functional"}, "MONO-MAC-6 [4]": {"system": "MONO-MAC-6", "experiment": "Upregulation of IL23A mRNA expression level in LPS-stimulated human MONO-MAC-6 cells at 5 uM preincubated for 30 mins followed by LPS stimulation measured after 1 hr by qRT-PCR method (reference value: 1.10)", "assay_type": "functional"}, "MONO-MAC-6 [5]": {"system": "MONO-MAC-6", "experiment": "Downregulation of ICAM1 mRNA expression level in human MONO-MAC-6 cells at 5 uM incubated for 30 mins measured after 6 hrs by oligonucleotide array hybridization assay relative to control", "assay_type": "functional", "outline": "(§1)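 Total RNA was isolated, transcribed and labeled with DY-647 dye, then co-hybridized with DY-548-labeled cDNA from untreated cells on an inflammation oligonucleotide chip (780 gene probes). Differential expression >1.5 was taken as significant.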"}, "MONO-MAC-6 [6]": {"system": "MONO-MAC-6", "experiment": "Upregulation of ICAM1 mRNA expression level in LPS-stimulated human MONO-MAC-6 cells at 5 uM preincubated for 30 mins followed by LPS stimulation measured after 4 hrs by oligonucleotide array hybridization assay (reference value: 2.88)", "assay_type": "functional"}, "MONO-MAC-6 [7]": {"system": "MONO-MAC-6", "experiment": "Downregulation of CCL20 mRNA expression level in human MONO-MAC-6 cells at 5 uM incubated for 30 mins measured after 1 hr by oligonucleotide array hybridization assay relative to control", "assay_type": "functional", "outline": "as §1"}, "MONO-MAC-6 [8]": {"system": "MONO-MAC-6", "experiment": "Upregulation of TNFalpha mRNA expression level in LPS-stimulated human MONO-MAC-6 cells at 5 uM preincubated for 30 mins followed by LPS stimulation measured after 4 hrs by qRT-PCR method (reference value: 4.32)", "assay_type": "functional"}, "MONO-MAC-6 [9]": {"system": "MONO-MAC-6", "experiment": "Downregulation of PTX3 mRNA expression level in LPS-stimulated human MONO-MAC-6 cells at 5 uM preincubated for 30 mins followed by LPS stimulation measured after 6 hrs by oligonucleotide array hybridization assay (reference value: 3.18)", "assay_type": "functional", "outline": "as §1"}, "MONO-MAC-6 [10]": {"system": "MONO-MAC-6", "experiment": "Upregulation of PTGS2 mRNA expression level in human MONO-MAC-6 cells at 5 uM incubated for 30 mins measured after 4 hrs by oligonucleotide array hybridization assay relative to control", "assay_type": "functional"}, "MONO-MAC-6 [11]": {"system": "MONO-MAC-6", "experiment": "Downregulation of CXCL2 mRNA expression level in human MONO-MAC-6 cells at 5 uM incubated for 30 mins measured after 6 hrs by oligonucleotide array hybridization assay relative to control", "assay_type": "functional", "outline": "as §1"}, "MONO-MAC-6 [12]": {"system": "MONO-MAC-6", "experiment": "Upregulation of CXCL2 mRNA expression level in LPS-stimulated human MONO-MAC-6 cells at 5 uM preincubated for 30 mins followed by LPS stimulation measured after 2 hrs by oligonucleotide array hybridization assay (reference value: 4.20)", "assay_type": "functional"}, "MONO-MAC-6 [13]": {"system": "MONO-MAC-6", "experiment": "Downregulation of IL-6 mRNA expression level in human MONO-MAC-6 cells at 5 uM incubated for 30 mins measured after 6 hrs by qRT-PCR method relative to control", "assay_type": "functional"}, "MONO-MAC-6 [14]": {"system": "MONO-MAC-6", "experiment": "Downregulation of IL-6 mRNA expression level in human MONO-MAC-6 cells at 5 uM incubated for 30 mins measured after 1 hr by qRT-PCR method relative to control", "assay_type": "functional"}, "MONO-MAC-6 [15]": {"system": "MONO-MAC-6", "experiment": "Downregulation of CXCL3 mRNA expression level in human MONO-MAC-6 cells at 5 uM incubated for 30 mins measured after 6 hrs by oligonucleotide array hybridization assay relative to control", "assay_type": "functional", "outline": "as §1"}, "MONO-MAC-6 [16]": {"system": "MONO-MAC-6", "experiment": "Upregulation of CCL4 mRNA expression level in LPS-stimulated human MONO-MAC-6 cells at 5 uM preincubated for 30 mins followed by LPS stimulation measured after 1 hr by oligonucleotide array hybridization assay (reference value: 1.14)", "assay_type": "functional"}, "MONO-MAC-6 [17]": {"system": "MONO-MAC-6", "experiment": "Downregulation of CXCL2 mRNA expression level in human MONO-MAC-6 cells at 5 uM incubated for 30 mins measured after 4 hrs by qRT-PCR method relative to control", "assay_type": "functional"}, "MONO-MAC-6 [18]": {"system": "MONO-MAC-6", "experiment": "Downregulation of IL23A mRNA expression level in human MONO-MAC-6 cells at 5 uM incubated for 30 mins measured after 6 hrs by qRT-PCR method relative to control", "assay_type": "functional"}, "[19]": {"molecular_target": "T2, Sphingomyelin phosphodiesterase (Homo sapiens) (UniProt P17405)", "T2 sequence (whole entry)": "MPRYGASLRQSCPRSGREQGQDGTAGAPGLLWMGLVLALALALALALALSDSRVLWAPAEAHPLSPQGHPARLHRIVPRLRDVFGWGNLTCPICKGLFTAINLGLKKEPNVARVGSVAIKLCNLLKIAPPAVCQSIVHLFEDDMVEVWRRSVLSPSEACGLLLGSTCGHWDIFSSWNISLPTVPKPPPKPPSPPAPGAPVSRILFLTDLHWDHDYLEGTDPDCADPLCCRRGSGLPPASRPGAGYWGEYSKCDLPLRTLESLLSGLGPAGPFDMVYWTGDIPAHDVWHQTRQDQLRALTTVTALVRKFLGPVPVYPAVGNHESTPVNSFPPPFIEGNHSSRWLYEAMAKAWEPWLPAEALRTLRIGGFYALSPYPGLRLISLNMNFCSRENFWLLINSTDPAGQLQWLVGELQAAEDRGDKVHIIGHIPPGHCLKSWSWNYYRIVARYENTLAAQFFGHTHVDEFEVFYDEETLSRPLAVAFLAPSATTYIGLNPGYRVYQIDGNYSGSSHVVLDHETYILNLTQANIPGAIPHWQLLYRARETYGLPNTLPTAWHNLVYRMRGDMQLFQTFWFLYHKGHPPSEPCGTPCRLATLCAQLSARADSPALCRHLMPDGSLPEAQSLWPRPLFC", "experiment": "Inhibition of mmLDL-stimulated acid sphingomyelinase in human PBMC lysates at 100 uM preincubated for 30 mins followed by mmLDL stimulation measured after 4 hrs by YO-PRO-1/Hoechst 33342 staining based assay"}},
  "note": "The source made the active and inactive calls. The rule behind the calls is not given here.",
  "data": [
    {"smiles": "COc1ccc(CCN(C)CCCn2c3ccccc3c3ccccc32)cc1", "values": [
      {"measurement": "fold change (FC)", "setting": "MONO-MAC-6 [1]", "result": 2.15},
      {"measurement": "Ratio", "setting": "[2]", "result": 0.38},
      {"measurement": "fold change (FC)", "setting": "MONO-MAC-6 [3]", "result": 1.08},
      {"measurement": "fold change (FC)", "setting": "MONO-MAC-6 [4]", "result": 1.03},
      {"measurement": "fold change (FC)", "setting": "MONO-MAC-6 [5]", "result": 1.79},
      {"measurement": "fold change (FC)", "setting": "MONO-MAC-6 [6]", "result": 1.31},
      {"measurement": "fold change (FC)", "setting": "MONO-MAC-6 [7]", "result": 1.09},
      {"measurement": "fold change (FC)", "setting": "MONO-MAC-6 [8]", "result": 1.37},
      {"measurement": "fold change (FC)", "setting": "MONO-MAC-6 [9]", "result": 1.05},
      {"measurement": "fold change (FC)", "setting": "MONO-MAC-6 [10]", "result": 1.17},
      {"measurement": "fold change (FC)", "setting": "MONO-MAC-6 [11]", "result": 5.44},
      {"measurement": "fold change (FC)", "setting": "MONO-MAC-6 [12]", "result": 3.88},
      {"measurement": "fold change (FC)", "setting": "MONO-MAC-6 [13]", "result": 46.64},
      {"measurement": "fold change (FC)", "setting": "MONO-MAC-6 [14]", "result": 1.04},
      {"measurement": "fold change (FC)", "setting": "MONO-MAC-6 [15]", "result": 4.67},
      {"measurement": "fold change (FC)", "setting": "MONO-MAC-6 [16]", "result": 1.24},
      {"measurement": "fold change (FC)", "setting": "MONO-MAC-6 [17]", "result": 1.845},
      {"measurement": "fold change (FC)", "setting": "MONO-MAC-6 [18]", "result": 1.72},
      {"measurement": "inhibition", "setting": "[19]", "result": "Active"}
    ]}
  ]
}
